Here are results for 10 compounds from ChEMBL document CHEMBL3992497, “Synthesis, structure-activity relationships and biological evaluation of 7-phenyl-pyrroloquinolinone 3-amide derivatives as potent antimitotic agents” (Eur J Med Chem, 2017).

Active and inactive are the calls of the source. No cut-off for these calls is given here.

By GI50 is commonly meant the concentration that inhibits growth by half. A word on the inhibition: it is the drop in the measured response relative to a control, in per cent. What is called IC50 is the point on the concentration scale where inhibition reaches its midpoint. A lower IC50 goes with greater potency in that assay.

Assay [1] relates to HeLa. Briefly: Antiproliferative activity against human HeLa cells after 72 hrs by MTT assay. It counts as functional. An outline of the steps: (§1)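 Compounds from 10 mM DMSO stocks. Cells seeded at 8 × 10^3 per well and held 18 h at 37 °C in humidified 5% CO2. Medium was then replaced with fresh medium holding graded compound concentrations, in triplicate, for 72 h at 37 °C. Viability was read by MTT. GI50 is the concentration giving 50% inhibition of proliferation. Mean ± SE of ≥3 independent dose-response experiments.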
On the technique in general: Tetrazolium assays rely on reduction of a dye to a coloured formazan, in cell work by metabolically active cells.

Assay [2] concerns CCRF-CEM. Briefly: Antiproliferative activity against human CCRF-CEM cells after 72 hrs by MTT assay. The format is functional. Summed up: as §1
Assay [3] has as its system HT-29. Kind of assay: Antiproliferative activity against human HT-29 cells after 72 hrs by MTT assay. The format is functional. The settings on record: HT-29, 72 h. Summed up: as §1
The test system of assay [4] is A549. Kind of assay: Antiproliferative activity against human A549 cells after 72 hrs by MTT assay. The settings on record: A549, 72 h. The format is functional. An outline of the steps:
as §1

Assay [5] concerns RS4-11. Kind of assay: Antiproliferative activity against human RS4:11 cells after 72 hrs by MTT assay. The settings on record: RS4-11, 72 h. The format is functional. An outline of the steps:
as §1

Assay [6] deals with HL-60. Kind of assay: Antiproliferative activity against human HL60 cells after 72 hrs by MTT assay. The settings on record: HL-60, 72 h. The format is functional. Summed up:
as §1

Assay [7] relates to SEM cells. Kind of assay: Antiproliferative activity against human SEM cells after 72 hrs by MTT assay. It counts as functional. Summed up: as §1
Assay [8] deals with MV4-11. Briefly: Antiproliferative activity against human MV4-11 cells after 72 hrs by MTT assay. The format is functional. The settings on record: MV4-11, 72 h. An outline of the steps: as §1
In assay [9] the test system is MCF7. Kind of assay: Antiproliferative activity against human MCF7 cells after 72 hrs by MTT assay. The format is functional. The settings on record: MCF7, 72 h. Summed up:
as §1

In assay [10] the test system is Jurkat. Briefly: Antiproliferative activity against human Jurkat cells after 72 hrs by MTT assay. The format is functional. An outline of the steps: as §1
The test system of assay [11] is THP-1. Kind of assay: Antiproliferative activity against human THP1 cells after 72 hrs by MTT assay. The settings on record: THP-1, 72 h. It counts as functional. Summed up: as §1
The species named for assay [12] is Bos taurus. Kind of assay: Inhibition of [3H]colchicine binding to bovine brain tubulin at 5 uM relative to control. Summed up:
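Reaction mixtures held 1 μM tubulin, 5 μM [3H]colchicine and 5 μM test compound. Inhibition of bound radiolabel measured relative to control.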

The nature of assay [13]: Inhibition of bovine brain tubulin assembly preincubated for 20 mins followed by GTP addition by turbidometric method. More on the design: species or system Bos taurus. An outline of the steps: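 Varying compound concentrations pre-incubated with 10 μM bovine brain tubulin in glutamate buffer at 30 °C, then chilled to 0 °C. GTP added to 0.4 mM final, mixture warmed to 30 °C, turbidity followed at 350 nm.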

Assay [14] has as its system HeLa. Briefly: Cell cycle arrest in human HeLa cells assessed as accumulation at G2/M phase at 50 to 100 nM after 24 hrs by propidium iodide staining based flow cytometry. The format is functional. Summed up:
(§2)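 5 × 10^5 cells exposed to varying compound concentrations for 24 h. Cells collected, fixed in ice-cold 70% ethanol, and lysed in buffer with RNase A and 0.1% Triton X-100. PI-stained, then analysed by flow cytometry for phase distribution from DNA histograms. Mean of two independent experiments.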
(In general: Flow cytometry measures light scatter and fluorescence of single cells or particles in a stream.)

In assay [15] the test system is Jurkat. Briefly: Induction of ROS generation in human Jurkat cells at 10 to 100 nM after 24 to 48 hrs by H2-DCFDA staining based flow cytometry. The format is functional, cell-based. Summed up:
(§3)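 Cells exposed for 24 or 48 h at the indicated concentrations, then loaded with H2-DCFDA. ROS read as oxidised DCF fluorescence by flow cytometry. Mean ± SEM of three independent experiments.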

The test system of assay [16] is PBL. Briefly: Antiproliferative activity against phytohematoaglutinin-stimulated human PBL after 72 hrs by MTT assay. The format is cell-based. Summed up:
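Donor PBL isolated on a Lymphoprep gradient and rested overnight in RPMI-1640 with 10% FBS. Non-adherent cells resuspended at 5 × 10^5 cells/mL in growth medium with 2.5 μg/mL PHA. Graded compound concentrations added; viability by MTT at 72 h. Mean ± SEM of three separate experiments.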

Assay [17] has as its system HeLa. Briefly: Induction of ROS generation in human HeLa cells at 10 to 100 nM after 24 to 48 hrs by H2-DCFDA staining based flow cytometry. It counts as functional, cell-based. An outline of the steps: as §3
For assay [18], the system named is PBL. Briefly: Antiproliferative activity against human PBL after 72 hrs by MTT assay. It counts as cell-based. An outline of the steps:
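PBL from healthy donors separated on a Lymphoprep gradient, washed, and held overnight at 1.0 × 10^6 cells/mL in RPMI-1640 with 10% FBS. Non-adherent resting cells resuspended at 5 × 10^5 cells/mL without PHA. Graded compound concentrations for 72 h, then MTT. Mean ± SEM of three separate experiments.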

Assay [19] concerns Jurkat. Kind of assay: Cell cycle arrest in human Jurkat cells assessed as accumulation at G2/M phase at 50 to 100 nM after 24 hrs by propidium iodide staining based flow cytometry. The format is functional. Summed up: as §2

As to `CS(=O)(=O)N1CCc2cc3[nH]c(-c4ccccc4)cc(=O)c3cc21`, the GI50 in [1] was 7.64 µM; in [2], > 10 µM; in [3], > 10 µM; in assay [4] it was > 10 µM; in [5], > 10 µM; in assay [6], > 10 µM. Moreover, the GI50 in [7], in [8], in [9], in assay [10] and in assay [11] was > 10 µM each time.

Regarding `O=C(NC1CC1)n1ccc2c3c(=O)cc(-c4ccccc4)[nH]c3ccc21`, the GI50 in [1] was 0.212 µM; in [2], 0.092 µM; in assay [3], 0.255 µM; in assay [4], 0.171 µM; in assay [5] it was 0.027 µM; in assay [6], 0.155 µM. In addition, the GI50 in [7] was 0.011 µM; in [8], 0.085 µM; in assay [9], 0.096 µM; in assay [10], 0.145 µM; in assay [11], 0.066 µM. This compound had an inhibition in [12] of 18%. Further, the concentration for half-maximal inhibition (IC50) in assay [13] came out at 2.2 µM.

Consider `O=c1cc(-c2ccccc2)[nH]c2ccc3c(ccn3S(=O)(=O)c3ccc(C(F)(F)F)cc3)c12`, for which the GI50 came out at 0.022 µM in assay [1]; 0.032 µM in assay [2]; 0.023 µM in assay [3]; 0.063 µM in assay [4]; 0.147 µM in assay [5]; 0.039 µM in assay [6]. The GI50 was 0.033 µM in assay [7]; 0.086 µM in [8]; 0.005 µM in assay [9]; 0.081 µM in [10]; 0.042 µM in [11]. This compound also came in with an inhibition in assay [12] of 29%. Further, in assay [13], the IC50 came out at 2.4 µM.

Regarding `O=c1cc(-c2ccccc2)[nH]c2ccc3c(c12)CCN3S(=O)(=O)c1ccc(C(F)(F)F)cc1`, the GI50 is 0.373 µM in assay [1]; 0.435 µM in [2]; 0.255 µM in [3]; 0.541 µM in assay [4]; 0.211 µM in [5]; 1.62 µM in assay [6]. In addition, the GI50 in [7] is 0.336 µM; in assay [8], 0.356 µM; in assay [9] it was 0.475 µM; in [10] it was 0.256 µM; in assay [11], 0.846 µM.

For the compound `CS(=O)(=O)N1CCc2c1ccc1[nH]c(-c3ccccc3)cc(=O)c21`, the GI50 came to 0.563 µM in [1]; 0.235 µM in assay [2]; 0.623 µM in assay [3]; 0.451 µM in assay [4]; 0.035 µM in assay [5]; 0.291 µM in [6]. The GI50 in assay [7] worked out at 0.271 µM; in assay [8], 0.352 µM; in assay [9] it was 0.521 µM; in assay [10] it was 0.372 µM; in [11], 0.071 µM.

For `CS(=O)(=O)n1ccc2c3c(=O)cc(-c4ccccc4)[nH]c3ccc21`, the GI50 in [1] worked out at 0.036 µM; in [2], 0.042 µM; in assay [3] it was 0.007 µM; in [4], 0.003 µM; in assay [5] it was 0.018 µM; in assay [6], 0.215 µM. Moreover, the GI50 came out at 0.023 µM in [7]; 0.049 µM in assay [8]; 0.152 µM in assay [9]; 0.034 µM in assay [10]; 0.092 µM in assay [11]. In [12], this compound had an inhibition of 42%. The outcome in [14], in assay [15], in assay [17] and in [19] was Active. In addition, the IC50 in [16] is > 100 µM; in [18], > 100 µM; in assay [13] it was 1.2 µM.

For `O=C(c1ccccc1)N1CCc2c1ccc1[nH]c(-c3ccccc3)cc(=O)c21`, the GI50 amounted to 0.331 µM in assay [1]; 1.04 µM in assay [2]; 1.59 µM in [3]; 0.918 µM in [4]; 0.256 µM in assay [5]; 2.64 µM in [6]. Moreover, the GI50 is 0.918 µM in assay [7]; 1.54 µM in [8]; 1.11 µM in assay [9]; 1.34 µM in assay [10]; 2.17 µM in assay [11].

On to `Cc1ccc(S(=O)(=O)n2ccc3c4c(=O)cc(-c5ccccc5)[nH]c4ccc32)cc1`, for which the GI50 in assay [1] was found to be 0.026 µM; in [2] it was 0.032 µM; in assay [3] it was 0.005 µM; in [4], 0.052 µM; in assay [5], 0.048 µM; in assay [6], 0.335 µM. Moreover, the GI50 in assay [7] is 0.033 µM; in assay [8], 0.065 µM; in assay [9], 0.195 µM; in [10], 0.055 µM; in [11], 0.222 µM. The compound also had an inhibition in assay [12] of 37%. This compound also returned an IC50 in [13] of 1.1 µM.

For the compound `O=C(c1ccccc1)N1CCc2cc3[nH]c(-c4ccccc4)cc(=O)c3cc21`, the GI50 was found to be 1.45 µM in assay [1]; 0.818 µM in assay [2]; 5.44 µM in assay [3]; 3.56 µM in assay [4]; 0.132 µM in assay [5]; 3.74 µM in assay [6]. The GI50 in [7] was 1.66 µM; in assay [8] it was 1.98 µM; in assay [9], 6.32 µM; in [10], 2.32 µM; in [11], 2.32 µM.

For the compound `O=C(C1CC1)n1ccc2c3c(=O)cc(-c4ccccc4)[nH]c3ccc21`, the GI50 in assay [1] was 0.0016 µM; in assay [2], 0.017 µM; in assay [3], 0.001 µM; in assay [4] it was 0.009 µM; in assay [5], 0.0001 µM; in [6], 0.002 µM. Also, the GI50 in assay [7] stood at 0.0004 µM; in assay [8] it was 0.019 µM; in assay [9], 0.005 µM; in [10], 0.0003 µM; in assay [11] it was 0.074 µM.
